Data published in ChEMBL document CHEMBL2163238, “Design, synthesis, and biological evaluation of N-alkylated deoxynojirimycin (DNJ) derivatives for the treatment of dengue virus infection” (J Med Chem, 2012).

How the values were obtained:
[1] = Antiviral activity against 1 MOI BVDV NADL infected in MDBK cells assessed as reduction in viral titer after 22 hrs; type: functional, cell-based, Bovine viral diarrhea virus 1-NADL
Summary of the method: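 MDBK cells (2×10^5) infected 24 h after seeding with BVDV NADL at MOI 1, with 1 h adsorption at 37 °C. Washed, then compounds at 0.1–100 μM. Media harvested 22 h post-infection and plaque-titrated on MDBK under 1% methylcellulose for 3 days. Plaques counted directly or after neutral red staining. EC50 from dose–response curves, mean of 3 independent experiments.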

[2] = Cytotoxicity against MDBK cells assessed as cell viability by MTT assay; type: cell-based, Bos taurus; settings: cattle
[3] = Selectivity index, ratio of CC50 for MDBK cells to EC50 for BVDV NADL infected in MDBK cells
Summary of the method: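 MDBK cells infected with BVDV NADL at MOI 1, 1 h at 37 °C, washed, then compounds at 0.1–100 μM. Media harvested at 22 h, plaque-titrated on MDBK under 1% methylcellulose for 3 days, neutral red or direct count. EC50 from yield curves; MTT CC50 in uninfected MDBK; SI = CC50/EC50.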

[4] = Selectivity index, ratio of CC50 for BHK cells to EC50 for DENV-2 NGC infected in BHK cells
Summary of the method: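 BHK cells infected with DENV-2 New Guinea C at MOI 0.01 for 1 h, then compounds at 0.1–100 μM for 48 h at 37 °C. Supernatant titrated on Vero cells under 0.5% methylcellulose, 3–5 days; foci by 4G2 immunostaining or crystal violet plaques. EC50 from yield curves; MTT CC50 in uninfected BHK; SI = CC50/EC50.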

dengue virus type 2 = experiment: Antiviral activity against 0.01 MOI DENV-2 NGC infected in BHK cells assessed as reduction in viral titer after 48 hrs; type: functional, organism-based
Summary of the method: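 BHK cells infected with DENV-2 New Guinea C at MOI 0.01 for 1 h. Inoculum removed, then compounds at 0.1–100 μM for 48 h at 37 °C. Supernatants titrated on Vero monolayers as 10-fold dilutions under 0.5% methylcellulose for 3–5 days. Foci detected by 4G2 immunostaining or crystal violet plaques. EC50 from dose–response curves, mean of 3 independent experiments.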

[5] = Cytotoxicity against BHK cells assessed as cell viability by MTT assay; type: cell-based, Mesocricetus auratus; settings: hamster
[6] = Bovine viral diarrhea virus isolates and strains, MDBK, 22 h

| SMILES | EC50 [1, 6] [µM] | CC50 [2] [µM] | Ratio CC50/EC50 [3] | Ratio CC50/EC50 [4] | EC50 (dengue virus type 2) [µM] | CC50 [5] [µM] | EC50 ([1]; mdbk) [µM] |
| --- | --- | --- | --- | --- | --- | --- | --- |
| CCC1CCCCC1OCCCCCCN1C[C@H](O)[C@@H](O)[C@H](O)[C@H]1CO (stereo partly drawn) | 1.5 | 450 | 300 |  |  |  |  |
| CCCC1CCCCC1OCCCCCCN1C[C@H](O)[C@@H](O)[C@H](O)[C@H]1CO (stereo partly drawn) | 0.5 | 150 | 300 |  |  |  |  |
| CC1CCCC(OCCCCCCN2C[C@H](O)[C@@H](O)[C@H](O)[C@H]2CO)C1C (stereo partly drawn) | 1.2 | > 500 | >417 |  |  |  |  |
| OC[C@@H]1[C@@H](O)[C@H](O)[C@@H](O)CN1CCCc1cccc(OC2CCCCC2)c1 | 3.5 | 390 | 111 |  |  |  |  |
| OC[C@@H]1[C@@H](O)[C@H](O)[C@@H](O)CN1CCCCCCOc1c(F)c(F)c(F)c(F)c1F | 1 | > 500 | >500 | >294 | 1.7 | > 500 |  |
| CC(C)C(OCCCCCCN1C[C@H](O)[C@@H](O)[C@H](O)[C@H]1CO)C(C)C | 7.5 | > 500 | >67 |  |  |  |  |
| OC[C@@H]1[C@@H](O)[C@H](O)[C@@H](O)CN1CCCCCCOc1ccc(C(F)(F)F)cc1 | 1.1 | > 500 | >455 | 362 | 1.3 | 470 |  |
| Cc1cccc(OCCCCCCN2C[C@H](O)[C@@H](O)[C@H](O)[C@H]2CO)c1.Cl |  |  | >1250 |  |  |  | 0.4 |
| Cc1ccc(C(C)C)cc1OCCCCCCN1C[C@H](O)[C@@H](O)[C@H](O)[C@H]1CO | 0.7 | 90 | 129 |  |  |  |  |
| CCC1CCC(OCCCCCCN2C[C@H](O)[C@@H](O)[C@H](O)[C@H]2CO)CC1 (stereo partly drawn) | 0.4 | > 500 | >1250 | 1583 | 0.3 | 475 |  |
| OC[C@@H]1[C@@H](O)[C@H](O)[C@@H](O)CN1CCCc1ccccc1OC1CCCCC1 | 24 | 420 | >175 |  |  |  |  |
| CC1CC(OCCCCCCN2C[C@H](O)[C@@H](O)[C@H](O)[C@H]2CO)CC(C)(C)C1 (stereo partly drawn) | 0.8 | 250 | 312 |  |  |  |  |
| Cc1ccc(C(C)C)c(OCCCCCCN2C[C@H](O)[C@@H](O)[C@H](O)[C@H]2CO)c1 | 0.6 | 62 | 103 |  |  |  |  |
| CCC(CC)OCCCCCCN1C[C@H](O)[C@@H](O)[C@H](O)[C@H]1CO | 3 | 450 | 150 |  |  |  |  |
| CCCCC1CCC(OCCCCCCN2C[C@H](O)[C@@H](O)[C@H](O)[C@H]2CO)CC1 (stereo partly drawn) | 1.8 | 190 | 106 |  |  |  |  |
| CC1CCCC(OCCCCCCN2C[C@H](O)[C@@H](O)[C@H](O)[C@H]2CO)C1 (stereo partly drawn) | 0.3 | > 500 | >1667 |  |  |  |  |
| OC[C@@H]1[C@@H](O)[C@H](O)[C@@H](O)CN1CCCCCCOc1ccccc1F | 2.8 | > 500 | >179 |  |  |  |  |
| OC[C@@H]1[C@@H](O)[C@H](O)[C@@H](O)CN1CCCCCCOc1c(F)cc(F)cc1F | 5 | > 500 | >100 |  |  |  |  |
| CCCCCCCCCN1C[C@H](O)[C@@H](O)[C@H](O)[C@H]1CO | 1.1 | 350 | 318 |  |  |  |  |
| CCCOc1ccc(CCCN2C[C@H](O)[C@@H](O)[C@H](O)[C@H]2CO)cc1 | 0.2 | > 500 | >2500 | >1000 | 0.5 | > 500 |  |

| SMILES | EC50 [1, 6] [µM] | CC50 [2] [µM] | Ratio CC50/EC50 [3] | Ratio CC50/EC50 [4] | EC50 (dengue virus type 2) [µM] | CC50 [5] [µM] | EC50 ([1]; mdbk) [µM] |
| --- | --- | --- | --- | --- | --- | --- | --- |
| CCCOc1ccccc1CCCN1C[C@H](O)[C@@H](O)[C@H](O)[C@H]1CO | 0.8 | > 500 | >625 | >156 | 3.2 | > 500 |  |
| OC[C@@H]1[C@@H](O)[C@H](O)[C@@H](O)CN1CCCCCCOc1ccccc1 | 0.9 | > 500 | >556 | >294 | 1.7 | > 500 |  |
| OC[C@@H]1[C@@H](O)[C@H](O)[C@@H](O)CN1CCCCCCOc1cccnc1 | 2.5 | > 500 | >200 |  |  |  |  |
| CC1CCC(OCCCCCCN2C[C@H](O)[C@@H](O)[C@H](O)[C@H]2CO)CC1C (stereo partly drawn) | 3.5 | > 500 | >143 | > 1250 | 0.4 | > 500 |  |
| Cc1ccc(C(C)(C)C)c(OCCCCCCN2C[C@H](O)[C@@H](O)[C@H](O)[C@H]2CO)c1 | 0.6 | 85 | 142 |  |  |  |  |
| OC[C@@H]1[C@@H](O)[C@H](O)[C@@H](O)CN1CC/C=C/CCOc1cc(F)ccc1F | 0.9 |  | >556 | >227 | 2.2 | > 500 |  |
| OC[C@@H]1[C@@H](O)[C@H](O)[C@@H](O)CN1CCCCCCOc1cc(Cl)ccc1Cl | 1.5 | 320 | 213 |  |  |  |  |
| CCCCCC#CCCN1C[C@H](O)[C@@H](O)[C@H](O)[C@H]1CO | > 100 | > 500 |  |  |  |  |  |
| COc1ccc(OCCCCCCN2C[C@H](O)[C@@H](O)[C@H](O)[C@H]2CO)cc1 | 1 | > 500 | >500 | >125 | 4 | > 500 |  |
| OC[C@@H]1[C@@H](O)[C@H](O)[C@@H](O)CN1CCCCCCOC1CCCCC1C1CCCCC1 (stereo partly drawn) | 0.5 | 200 | 400 |  |  |  |  |
| OC[C@@H]1[C@@H](O)[C@H](O)[C@@H](O)CN1CCCCCCOc1ccccc1C(F)(F)F | 1 | > 500 | >500 |  |  |  |  |
| OC[C@@H]1[C@@H](O)[C@H](O)[C@@H](O)CN1CCCCCCOc1ccc(OC(F)(F)F)cc1 | 1.3 | > 500 | >385 | >833 | 0.6 | > 500 |  |
| Cc1ccccc1OCCCCCCN1C[C@H](O)[C@@H](O)[C@H](O)[C@H]1CO | 0.4 | > 500 | >1250 | 900 | 0.5 | 450 |  |
| OC[C@@H]1[C@@H](O)[C@H](O)[C@@H](O)CN1CCCCCCOc1ccc(F)cc1 | 0.3 | > 500 | >1667 | >455 | 1.1 | > 500 |  |
| OC[C@@H]1[C@@H](O)[C@H](O)[C@@H](O)CN1CCCCCCOC1CCCC1 | 0.3 | > 500 | >1667 | >357 | 1.4 | > 500 |  |
| OC[C@@H]1[C@@H](O)[C@H](O)[C@@H](O)CN1CCC#CCCOc1cc(F)ccc1F | 47 | > 500 | >11 | >25 | 20 | > 500 |  |
| OC[C@@H]1[C@@H](O)[C@H](O)[C@@H](O)CN1CCCc1ccc(OC2CCCCC2)cc1 | 5.5 | 295 | 54 |  |  |  |  |
| OC[C@@H]1[C@@H](O)[C@H](O)[C@@H](O)CN1CC/C=C\CCOc1cc(F)ccc1F | 2 | > 500 | >250 | >59 | 8.5 |  |  |
| CC/C=C\CCCCCN1C[C@H](O)[C@@H](O)[C@H](O)[C@H]1CO | 11 | > 500 | >45 |  |  |  |  |
